For data set [1], the target named is Amyloid-beta precursor protein (Homo sapiens) (UniProt P05067). As to the kind of experiment: Reduction in wild type APP751 (unknown origin) expressed in CHO cells assessed as increase in secreted APPalpha at 50 nM to 10 uM after 48 hrs by immunoblotting method. Format: cell-based. Further details: scale not given: the % may be the effect or the level left. An outline of the steps: (§1)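 48 h treatment of APP751wt-expressing CHO (7WD10) cells, DMSO control. Conditioned medium immunoblotted for sAPPα (6E10), sAPPβ (anti-sAPPβ-wt rabbit IgG) and total sAPP (63G). Detection by ECL, densitometric quantification.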
Amyloid-beta precursor protein (Homo sapiens), sequence (P05067 whole entry, the tested form may be a part): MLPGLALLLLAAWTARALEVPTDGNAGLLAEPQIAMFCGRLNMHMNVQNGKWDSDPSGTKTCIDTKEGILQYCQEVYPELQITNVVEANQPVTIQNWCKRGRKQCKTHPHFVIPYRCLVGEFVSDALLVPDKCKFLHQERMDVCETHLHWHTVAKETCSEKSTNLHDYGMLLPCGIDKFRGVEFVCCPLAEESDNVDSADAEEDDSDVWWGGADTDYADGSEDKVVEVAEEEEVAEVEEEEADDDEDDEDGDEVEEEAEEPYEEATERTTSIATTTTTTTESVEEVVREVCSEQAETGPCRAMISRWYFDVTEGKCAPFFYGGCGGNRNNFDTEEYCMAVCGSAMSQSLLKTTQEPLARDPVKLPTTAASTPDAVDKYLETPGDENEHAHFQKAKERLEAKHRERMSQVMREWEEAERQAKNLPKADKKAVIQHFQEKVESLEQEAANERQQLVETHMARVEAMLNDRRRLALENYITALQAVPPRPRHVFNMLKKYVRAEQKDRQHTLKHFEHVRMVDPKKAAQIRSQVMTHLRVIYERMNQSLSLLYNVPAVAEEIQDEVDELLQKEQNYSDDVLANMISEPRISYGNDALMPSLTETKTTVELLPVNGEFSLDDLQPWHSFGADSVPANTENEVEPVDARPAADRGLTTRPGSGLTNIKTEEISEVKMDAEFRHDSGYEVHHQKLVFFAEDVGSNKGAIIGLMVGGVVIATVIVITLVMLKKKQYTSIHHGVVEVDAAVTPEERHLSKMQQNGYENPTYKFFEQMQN
On the technique in general: A western blot detects proteins with antibodies after separation by electrophoresis.

The next data set relates to N2a. As to the kind of experiment: Reduction in […] APP695 Sweden mutant (unknown origin) expressed in N2a cells by immunoblotting method. The class given is cell-based. The note with it: Homo sapiens. An outline of the steps:
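Neuro-2a cells stably expressing APP695swe treated at 1.0 μM. Aβ immunoprecipitated from conditioned medium with Ab9 antibody (Aβ 1–16) and detected by immunoblot with 6E10/82E1 mixture.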

Data set [2] concerns the target Amyloid-beta precursor protein (Homo sapiens) (UniProt P05067). As to the kind of experiment: Reduction in wild type APP751 (unknown origin) expressed in CHO cells assessed as increase in beta c-terminal fragments at 50 nM to 10 uM after 48 hrs by immunoblotting method. Format: cell-based. In outline: (§2)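 7WD10 CHO cells (APP751wt) treated 48 h versus DMSO controls. Cells lysed in buffer with protease inhibitors. Full-length APP and C-terminal fragments detected with CT15 antibody by SDS-PAGE immunoblot and ECL, quantified by densitometry. n=4; ANOVA with Dunnett's test.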

The target is the same in data set [3]. The data set is described as follows: Reduction in wild type APP751 (unknown origin) expressed in CHO cells at 1 uM after 48 hrs by immunoblotting method. Format: cell-based. An outline of the steps: (§3)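 CHO cells stably expressing APP751wt (7WD10) treated 48 h, duplicate wells, DMSO as control. Conditioned medium centrifuged and immunoprecipitated overnight with Ab9 (Aβ 1–16). Aβ detected by SDS-PAGE immunoblot with 6E10/82E1 and ECL, signals quantified by densitometry. Dose-response n=4; ANOVA with Dunnett's post-hoc test.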

Data set [4] has the same target. The data set is described as follows: Reduction in wild type APP751 (unknown origin) expressed in CHO cells at 1 uM after 48 hrs by immunoblotting method relative to untreated control. Format: cell-based. In outline: as §3
The test system of data set [5] is CHO. As to the kind of experiment: Toxicity against CHO cells assessed as induction of cell death at 10 uM by MTT assay. The class given is cell-based, Cricetulus griseus. The note with it: chinese hamster. In outline:
(§4)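 Cytotoxicity in CHO cells measured by lactate dehydrogenase release and by MTT reduction. n=4 per group; ANOVA followed by Dunnett's post-hoc test.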

For data set [6], the target named is Amyloid-beta precursor protein (Homo sapiens) (UniProt P05067). As to the kind of experiment: Reduction in wild type APP751 (unknown origin) expressed in CHO cells at 50 nM after 48 hrs by immunoblotting method relative to untreated control. Format: cell-based. An outline of the steps: as §3
Data set [7] deals with CHO. The data set is described as follows: Toxicity against CHO cells assessed as induction of cell death up to 1 uM by LDH release assay. Format: cell-based, Cricetulus griseus. The note with it: chinese hamster. An outline of the steps: as §4
(LDH leaks from cells whose membrane has failed.)

Data set [8] addresses Amyloid-beta precursor protein (Homo sapiens) (UniProt P05067). As to the kind of experiment: Reduction in wild type APP751 (unknown origin) expressed in CHO cells assessed as increase in alpha c-terminal fragments at 50 nM to 10 uM after 48 hrs by immunoblotting method. Format: cell-based. Further details: scale not given: the % may be the effect or the level left. An outline of the steps: as §2

For data set [9] the target is unchanged. The data set is described as follows: Reduction in wild type APP751 (unknown origin) expressed in CHO cells assessed as increase in secreted APPbeta at 50 nM to 10 uM after 48 hrs by immunoblotting method relative to untreated control. Format: cell-based. In outline:
as §1

For data set [10] the target is unchanged. As to the kind of experiment: Reduction in wild type APP751 (unknown origin) expressed in CHO cells at 10 uM after 48 hrs by immunoblotting method relative to untreated control. The class given is cell-based. An outline of the steps: as §3
Data set [11] is described as follows: Drug level in brain of APP/PS1 double transgenic APdeltaE9 mouse 4 mg/kg, iv measured after 10 mins. The class given is ADME, organism-based. Further details: dose 4 mg/kg, route intravenous. The note with it: read-out: Drug uptake. An outline of the steps: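 Mice given 4 mg/kg by intravenous injection; compound level measured in brain over time after dosing (about 10–20 min window).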

Data set [12] deals with CHO. As to the kind of experiment: Toxicity against CHO cells assessed as induction of cell death up to 1 uM by MTT assay. The class given is cell-based, Cricetulus griseus. The note with it: chinese hamster. In outline:
as §4
(Tetrazolium dyes change colour on reduction, which living cells bring about.)

The next data set deals with Mus musculus. The data set is described as follows: Reduction in amyloid plaque numbers in APP/PS1 double transgenic APdeltaE9 mouse 0.5 mg/kg, ip dosed daily for 60 days starting from 4 to 6 months of age. The note with it: 1440 h, route intraperitoneal. The class given is functional. An outline of the steps:
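APP/PS1 double transgenic (APΔE9) mice dosed i.p. daily, 0.5 mg/kg body wt., from 4- to 6-months of age for 60 days. Amyloid plaque numbers counted in brain sections (cortex and hippocampus) versus vehicle-treated mice.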

Data set [13] has as its target Amyloid-beta precursor protein (Homo sapiens) (UniProt P05067). The data set is described as follows: Reduction in wild type APP751 (unknown origin) expressed in CHO cells assessed as increase in alpha c-terminal fragments at 50 nM to 10 uM after 48 hrs by immunoblotting method relative to untreated control. The class given is cell-based. An outline of the steps: as §2

For data set [14] the target is unchanged. As to the kind of experiment: Reduction in wild type APP751 (unknown origin) expressed in CHO cells assessed as increase in c-terminal fragments at 50 nM to 10 uM after 48 hrs by immunoblotting method relative to untreated control. The class given is cell-based. In outline:
as §2

Data set [15] has as its system CHO. As to the kind of experiment: Toxicity against CHO cells assessed as induction of cell death at 10 uM by LDH release assay. Format: cell-based, Cricetulus griseus. The note with it: chinese hamster. In outline:
as §4

Data set [16] has as its target Amyloid-beta precursor protein (Homo sapiens) (UniProt P05067). As to the kind of experiment: Reduction in wild type APP751 (unknown origin) expressed in CHO cells at 100 nM after 48 hrs by immunoblotting method relative to untreated control. The class given is cell-based. An outline of the steps:
as §3

The nature of data set [17]: Half life in brain of APP/PS1 double transgenic APdeltaE9 mouse 4 mg/kg, iv. Format: ADME, organism-based. More on the design: dose 4 mg/kg, route intravenous.
For data set [18], the target named is Amyloid-beta precursor protein (Homo sapiens) (UniProt P05067). The data set is described as follows: Reduction in wild type APP751 (unknown origin) expressed in CHO cells assessed as increase in secreted APPalpha at 50 nM to 10 uM after 48 hrs by immunoblotting method relative to untreated control. The class given is cell-based. An outline of the steps:
as §1

Data set [19] shares this target. As to the kind of experiment: Reduction in wild type APP751 (unknown origin) expressed in CHO cells assessed as increase in full length APP level at 50 nM to 10 uM after 48 hrs by immunoblotting method. Format: cell-based. In outline:
as §2

The target is the same in data set [20]. As to the kind of experiment: Reduction in wild type APP751 (unknown origin) expressed in CHO cells at 500 nM after 48 hrs by immunoblotting method relative to untreated control. The class given is cell-based. In outline: as §3

The record followed here is ChEMBL document CHEMBL3351949, “Substituted dithiazole piperazine benzamides as novel amyloid beta peptide reducing agents” (Bioorg Med Chem Lett, 2014).

Structures are written as SMILES. Active and inactive are the calls of the source. The rule behind the calls is not given here.

One may read the inhibition as the relative decrease from the control value, in per cent. Broadly, the inhibition in vivo is the drop in the measured response relative to a control, in per cent. The half-life is the time in which the quantity being followed falls by half.

For `NC(=O)c1ccc(N2CCN(c3nc(-c4cccc(O)c4)cs3)CC2)c(Nc2nc(-c3cccc(O)c3)cs2)c1`, the Activity in [1] is 40%; in the data set with CHO [5], “Toxic”; with CHO [7], “Non-toxic”; in data set [8], 80%; with CHO [12] it was “Non-toxic”; with CHO [15], “Toxic”. In addition, the inhibition entry (with N2a; in data set [3]) was “Active” each time. Besides, the inhibition result in data set [2] and in data set [9] was “inactive” throughout. The inhibition in data set [4] is 54%; in data set [6] it was 21%; in data set [10], 63%; in data set [13], “Dose-dependent effect”; in data set [14], “Dose-dependent effect”; in [16] it was 20%. For the same compound, the inhibition entry in [18] was “Dose-dependent effect”; in data set [19], “Dose-dependent effect”; in [20], 31%. The concentration at 10 min in [11] was 40 ng/mL. Also, in the data set with Mus musculus, testing at 0.5 mg/kg gave an inhibition in vivo of 39%. In data set [17], the half-life was 6.7 min.
